Data reported in the RNAGym collection of RNA variant scans (doi:10.1126/science.aae0568).
This sample holds only a part of the variants without activity.

B1: tRNA (parent)
chain: GUUCCGUUGGCGUAAUGGUAACGCGUCUCCCUCCUAAGGAGAAGACUGCGGGUUCGAGUCCCGUACGGAACG

Variants of: B1
Assay: yeast fitness relative to wild type (ratio to wild type); higher = fitter; tRNA-Arg(CCU), competitive growth, 37 C, YPD
Outline: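 Variants of the tRNA-Arg(CCU) gene, chemically synthesised with a 3% per-site mutation rate at 69 sites, were placed at the native genomic locus in Saccharomyces cerevisiae. The pooled strains were competed in YPD at 37°C for 24 hours in six parallel replicates. Gene amplicons from the start population and from each end population were read by 100-nucleotide paired-end sequencing. Darwinian fitness relative to wild type came from changes in genotype frequencies; genotypes needed ≥ 100 starting reads, and estimates < 0.5 were set to 0.5.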

| Variant | yeast fitness |
| --- | --- |
| A40C C62U U64C | 0.534 |
| G38C A40U A42G G51A C60U G68A | ≤ 0.5 |
| G39A U53A G68C | ≤ 0.5 |
| G39A G44A G51A | 0.597 |
| G39C G44C C46U A70U | ≤ 0.5 |
| G39A G52C C55G G63A | ≤ 0.5 |
| A40C C66G | 0.669 |
| A40C C66A | 0.755 |
| G39A C49G A69U | ≤ 0.5 |
| G39C A43G G44C A45U C49G | 0.563 |
| G39A G52C C55G | 0.541 |
| G39C G44C C46U | 0.588 |
| G38A U47C C66U | 0.555 |
| G38C A70U | 0.628 |
| G38A G39C C60A C66G | ≤ 0.5 |
| G39A G44C | 0.816 |
| G39U G52A | 0.779 |
| G39A A45C C61A | 0.618 |
| G39A A45C C61U | 0.706 |
| G39C G44C G56C | ≤ 0.5 |
| G38C C61A | 0.608 |
| G38C C55G A69C | 0.579 |
| G39A C49U C62U | 0.664 |
| A40C C55U C60G C62A | 0.546 |

| Variant | yeast fitness |
| --- | --- |
| G39A G51C | 0.562 |
| G38C A42C | 0.595 |
| G38C A42G | 0.655 |
| G38A G50C | 0.746 |
| G38A G50A | 0.859 |
| G39C A42C A45C | 0.538 |
| A40C A45C A70U | ≤ 0.5 |
| G38A U53A C66U | ≤ 0.5 |
| G39C G44C A65C | ≤ 0.5 |
| G39C A43U | 0.934 |
| G39C A43G | 0.684 |
| G39A G52C C55G C60A | ≤ 0.5 |
| G39A A69U | 1.03 |
| G39A A69C | 0.818 |
| G39A A40U | 1.19 |
| G39C A42G G63A | ≤ 0.5 |
| G38C G56A G58A | 0.609 |
| G39A G56A | 0.914 |
| G39A G56C | 0.603 |
| G39C C61U | 0.751 |
| G38C G39C G56C G68A | ≤ 0.5 |
| A40C A43U C61A | 0.611 |
| G39A G63C | 0.728 |
| G39C G50A U59C | ≤ 0.5 |

| Variant | yeast fitness |
| --- | --- |
| G39A G44A G50A | 0.607 |
| G39A C61A A69U | ≤ 0.5 |
| G38C G52C | 0.502 |
| A40C A42C U53A | ≤ 0.5 |
| A40C C60G C62G | ≤ 0.5 |
| G38C A40C U53C | 0.639 |
| G38C G67U A70U | ≤ 0.5 |
| A40C A42G G56C | 0.588 |
| A40C A42U G56A C66G | ≤ 0.5 |
| A40C C60U C61U | ≤ 0.5 |
| G39C G63A | 0.7 |
| G38C C49G G50C C61U | 0.555 |
| G39C G50A | 0.752 |
| G39C G50C | 0.575 |
| G38A U64A | 0.765 |
| G39C A40C G41A A42G A65U | ≤ 0.5 |
| G38A G48A C49G A70U | ≤ 0.5 |
| G38C U54G C60A | 0.589 |
| G39C G44C G50A | 0.566 |
| G38A U47C G48A | 0.542 |
| G38C C62G | 0.63 |
| G38C C62A | 0.624 |
| G39C G52C | 0.635 |
| A40C C46U G52C | ≤ 0.5 |

| Variant | yeast fitness |
| --- | --- |
| G38C U47C A65U | ≤ 0.5 |
| G38C A40U | 0.639 |
| G39C C60U | 0.656 |
| G39C C60A | 0.587 |
| G39C C60G | 0.619 |
| G39C U53G | 0.578 |
| G38C A43G C49G G51A | ≤ 0.5 |
| G38C C66A | 0.561 |
| G38C C66U | 0.664 |
| G38A G63A | 0.897 |
| G38C G58C A69U | 0.714 |
| G38C A69U | 0.788 |
| G38C A69C | 0.722 |
| A40C G56A G58C | 0.598 |
| G38C G41C A65G | 0.597 |
| G38C G50A U53G G68A | 0.597 |
| A40C G51A G63A A69C | ≤ 0.5 |
| A40G A42U C49A | ≤ 0.5 |
| G39C A43G G48C C49A G50A | ≤ 0.5 |
| G39C U54G A70C | 0.564 |
| A40C A42C A70U | 0.549 |
| G39C A57C A70U | ≤ 0.5 |
| G38A G48A A65G | 0.559 |
| A40C U47A | 0.636 |

| Variant | yeast fitness |
| --- | --- |
| G39A U53A | 0.596 |
| G39A A69G A70G | 0.946 |
| A40C G50C | 0.644 |
| A40C A57U C61U | ≤ 0.5 |
| G39C C46A C62G | ≤ 0.5 |
| G38C A65C C66U | ≤ 0.5 |
| G38C U54A | 0.615 |
| G38C G39U C60A | ≤ 0.5 |
| G39A C61A | 0.789 |
| G39A C61U | 0.866 |
| G38C A40U G48A C66U | 0.556 |
| A40C A45G U59A | 0.573 |
| G39A A42C | 0.646 |
| G39A A42G | 0.811 |
| G39A C66U A70G | 0.601 |
| G39A G51C U59C | ≤ 0.5 |
| G38C C62U A69U | 0.603 |
| G39A C46A | 1.01 |
| G39A C49A | 0.598 |
| G39A C49G | 0.66 |
| A40C A65U C66A | 0.562 |
| G39A G68U | 0.824 |
| G39C G41A C60G C61U C62G A65U | 0.547 |
| G38C C62U U64C A70U | ≤ 0.5 |

| Variant | yeast fitness |
| --- | --- |
| G38C A40U G67A | ≤ 0.5 |
| G38C A45C | 0.58 |
| G39C A42C | 0.687 |
| G39C A65G | 0.754 |
| G38C C46U A69U A70G | ≤ 0.5 |
| G39C G44C G52C G56A | ≤ 0.5 |
| G38C A45G U59A | ≤ 0.5 |
| G39A A57G | 0.79 |
| G39A A57U | 0.834 |
| G38A G41C A69U | 0.822 |
| A40C A45U | 0.98 |
| A40C A45G | 1 |
| G39A C60G | 0.666 |
| G38C A43U | 0.769 |
| G38C A43C | 1.12 |
| G38C A43G | 0.643 |
| G38C A43G C49G G51A C60U | ≤ 0.5 |
| A40C G41C G67C | ≤ 0.5 |
| G39C A40U U64G | ≤ 0.5 |
| A40C G67U | 0.815 |
| A40C G67C | 0.907 |
| A40C A42C G56A G67A | ≤ 0.5 |
| G38C G68A A70U | ≤ 0.5 |
| G38C G48A G56C | 0.7 |

| Variant | yeast fitness |
| --- | --- |
| G38C G41C G50U A65G | ≤ 0.5 |
| G38C C49G U54G | 0.621 |
| G38C G58C | 0.937 |
| G38C G58A | 0.756 |
| G38A G52C C62U | 0.595 |
| A40C G67U G68C | 0.585 |
| G39C U54G A65G | ≤ 0.5 |
| G39A A43U | 0.811 |
| A40C A42G A43G C49A G52A | ≤ 0.5 |
| G39C A43C G56A C60G | ≤ 0.5 |
| G38C C46G C55G C61G | ≤ 0.5 |
| G38C G41C C55U | ≤ 0.5 |
| G38C U64A G68A A69C | ≤ 0.5 |
| G39C C60U A69C | 0.565 |
| G39U C66U | 0.854 |
| G39C C62A U64A | ≤ 0.5 |
| A40C A43U C60U | 0.588 |
| A40C G44C C55G | ≤ 0.5 |
| G39C A69C | 0.834 |
| G39C A69U | 0.826 |
| G39C G67A A70G | 0.648 |
| G38C G67A A69U | 0.537 |
| G39A C55U | 0.873 |
